One may read the IC90 as the concentration needed for an effect of 90%. For orientation: ED50 means the dose at which the effect has come halfway, by size or by number of responders. What is called inhibition is the share of the control response that was lost under treatment. A word on the Cmax: it is the peak of the concentration-time curve. In general, half-life refers to the time needed for the level to fall by half in the phase considered. As usually defined, the fraction unbound is the share of the substance not bound to proteins or other matrix. What is called Kd is the concentration at which binding is half-saturated. In general, Vd refers to the apparent volume that relates the amount in the body to the concentration in plasma or blood. What is called clearance is the volume of plasma or blood freed of the substance per unit of time.

In brackets after ≈: the same amount, converted by molar mass. Several values for one entry are separate records, joined by “and”; a condition that tells them apart may be missing. Identical values can stand only once. Like-named read-outs stand apart in the source and are kept apart here. Bounds are passed on as bounds.

Data on three compounds can be found in publication PMC5731459 (Science translational medicine, 2017).

Data set [1] deals with P. falciparum NF54 strain. In words: Erythrocytic IC50 speed and stage specificity assays. It is filed as cell-based, Plasmodium falciparum.
In data set [2] the test system is P. falciparum late-stage gametocytes (stages IV and V). In words: Gametocyte viability assay. It is filed as cell-based. The conditions noted are these: Plasmodium falciparum, read-out: IC50, gametocyte viability (pLDH).
For data set [3], the system named is P. falciparum (NF54 drug-sensitive strain). Description: [3H]-hypoxanthine incorporation assay, asexual blood-stage parasites. Format: cell-based. The conditions noted are these: Plasmodium falciparum, NF54, 72 h.
The subject of a further data set is P. falciparum 3D7 strain. In words: In vitro parasite reduction ratio. Format: cell-based, Plasmodium falciparum. The conditions noted are these: 10× IC50.
Data set [4] has as its system P. berghei. Description: P. berghei mouse efficacy model. Format: in vivo, Plasmodium berghei.
Data set [5] has as its system drug-sensitive 3D7 P. falciparum strain. In words: P. falciparum humanized SCID mouse efficacy model. The conditions noted are these: once daily oral for four consecutive days. It is filed as in vivo, Plasmodium falciparum. An outline of the steps:
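Humanized SCID mice were infected with P. falciparum 3D7. From day 3 after infection, test compound was given orally once daily for 4 days, one mouse per dose level. Blood parasitemia was measured by flow cytometry and ED90 was read at day 7. Whole-blood drug levels were sampled 0–23 h after the first dose (LLOQ 1 ng/mL).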

The test system of a further data set is P. falciparum. In words: PKPD. It is filed as in vivo, Plasmodium falciparum. The procedure, abridged:
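A direct-effect composite Emax PKPD model was fitted to humanized SCID mouse P. falciparum efficacy data, allowing for change in kill rate at higher doses. Inputs were modeled blood concentrations from individual-mouse whole-blood PK after once-daily oral dosing for 4 days. The model gave MIC, EC50/EC90 for kill rate and predicted parasitemia after 4 days.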

Data set [6] has as its system P. falciparum early-stage (stages I to III) gametocytes expressing luciferase. In words: Gametocyte viability assay. Format: cell-based, Plasmodium falciparum.
In data set [7] the test system is P. falciparum late-stage (stages IV and V) gametocytes expressing luciferase. Description: Gametocyte viability assay. It is filed as cell-based, Plasmodium falciparum.
The test system of data set [8] is P. falciparum stage V gametocytes. Description: Male gamete formation. It is filed as cell-based. The conditions noted are these: Plasmodium falciparum, 24 h, read-out: potency, inhibition of exflagellation.
Data set [9] deals with P. falciparum stage V gametocytes (oocysts in mosquito midgut). In words: Indirect standard membrane-feeding assay. It is filed as cell-based. The conditions noted are these: Plasmodium falciparum, 24 h, read-out: inhibition of oocyst formation (potency).
For data set [10] the test system is unchanged. Description: Direct standard membrane-feeding assay. Format: cell-based. The conditions noted are these: Plasmodium falciparum, read-out: inhibition of the formation of oocysts.
Data set [11] concerns P. berghei. In words: Mouse-to-mouse transmission model. Format: in vivo, Plasmodium berghei. The conditions noted are these: 2 mg/kg oral; compared to 6.1 days in control mice. An outline of the steps: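 Female TO mice (6–8 weeks) were infected i.p. with P. berghei clone 507cl1. On day 9, after exflagellation was confirmed, each received one 2 mg/kg oral gavage dose; controls were atovaquone 0.3 mg/kg and sulfadiazine 8.4 mg/kg i.p. Mosquitoes fed, then at day 21 bit naive mice for 20 min. Smears on days 4–10 set patency. Duplicates were combined by generalized linear mixed model against no-drug control.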

For data set [12], the system named is P. cynomolgi liver-stage parasites. Description: P. cynomolgi liver-stage assay, IC99. It is filed as cell-based, Plasmodium cynomolgi.
Data set [13] is described as follows: Plasma concentrations in the prophylactic monkey study. The conditions noted are these: po, 20 mg/kg. It is filed as in vivo, Macaca mulatta.
Data set [14] is described as follows: Plasma concentrations in the radical cure monkey study. Format: in vivo, Macaca mulatta.
Data set [15] in a line: Protein binding and blood-to-plasma partitioning. Format: in vitro ADME.
In data set [16] the test system is P. berghei-infected HepG2 liver cells. Description: P. berghei liver-stage phenotyping in HepG2 cells. Format: cell-based, Plasmodium berghei. The conditions noted are these: 460 nM, 2 to 8 hours after infection. An outline of the steps: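 Extracellular sporozoites were washed off at 2 h, then cells were exposed to 460 nM test compound or DMSO vehicle. Cells were fixed 8 h after invasion, immunolabeled and imaged by confocal microscopy.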

Data set [17] has as its system P. falciparum Dd2 parasites. Description: microbe, parasite or virus in culture. It is filed as cell-based. The conditions noted are these: Plasmodium falciparum.
Data set [18] relates to Dd2 multidrug-resistant parental line. In words: Cross-resistance test, parental line. The conditions noted are these: Plasmodium falciparum. Format: cell-based.
For data set [19], the system named is parasites bearing PfPI4K mutation H1484Y. In words: Cross-resistance test, transgenic PI4K-H1484Y line. It is filed as cell-based. The conditions noted are these: Plasmodium falciparum.
The subject of data set [20] is parasites bearing PfPI4K mutation S1320L. In words: Cross-resistance test, transgenic PI4K-S1320L line. Format: cell-based. The conditions noted are these: Plasmodium falciparum.
Data set [21] addresses T1, PfPI4K (Plasmodium falciparum, UniProt Q8I406). In words: Chemoproteomic competition binding, immobilized MMV666845 beads.
The target of data set [22] is T1, PfPI4K. In words: Chemoproteomic competition binding, Kinobeads.
For another data set, the target named is PI4KB (Q9UBF8) (Homo sapiens, UniProt Q9UBF8). In words: Chemoproteomic pull-down in K562 cell extract. Format: binding. The procedure, abridged:
(§1)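 They were incubated 1 h at 4°C with K562 extract (5 mg) preincubated with test compound or buffer. Eluates were alkylated, separated by SDS gel and quantified by isobaric mass tagging LC-MS/MS.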

The target in the next data set is PI4KA (P42356) (Homo sapiens, UniProt P42356). In words: Chemoproteomic pull-down in K562 cell extract. It is filed as binding. An outline of the steps: as §1
Chain of PI4KA (P42356) (P42356 whole entry): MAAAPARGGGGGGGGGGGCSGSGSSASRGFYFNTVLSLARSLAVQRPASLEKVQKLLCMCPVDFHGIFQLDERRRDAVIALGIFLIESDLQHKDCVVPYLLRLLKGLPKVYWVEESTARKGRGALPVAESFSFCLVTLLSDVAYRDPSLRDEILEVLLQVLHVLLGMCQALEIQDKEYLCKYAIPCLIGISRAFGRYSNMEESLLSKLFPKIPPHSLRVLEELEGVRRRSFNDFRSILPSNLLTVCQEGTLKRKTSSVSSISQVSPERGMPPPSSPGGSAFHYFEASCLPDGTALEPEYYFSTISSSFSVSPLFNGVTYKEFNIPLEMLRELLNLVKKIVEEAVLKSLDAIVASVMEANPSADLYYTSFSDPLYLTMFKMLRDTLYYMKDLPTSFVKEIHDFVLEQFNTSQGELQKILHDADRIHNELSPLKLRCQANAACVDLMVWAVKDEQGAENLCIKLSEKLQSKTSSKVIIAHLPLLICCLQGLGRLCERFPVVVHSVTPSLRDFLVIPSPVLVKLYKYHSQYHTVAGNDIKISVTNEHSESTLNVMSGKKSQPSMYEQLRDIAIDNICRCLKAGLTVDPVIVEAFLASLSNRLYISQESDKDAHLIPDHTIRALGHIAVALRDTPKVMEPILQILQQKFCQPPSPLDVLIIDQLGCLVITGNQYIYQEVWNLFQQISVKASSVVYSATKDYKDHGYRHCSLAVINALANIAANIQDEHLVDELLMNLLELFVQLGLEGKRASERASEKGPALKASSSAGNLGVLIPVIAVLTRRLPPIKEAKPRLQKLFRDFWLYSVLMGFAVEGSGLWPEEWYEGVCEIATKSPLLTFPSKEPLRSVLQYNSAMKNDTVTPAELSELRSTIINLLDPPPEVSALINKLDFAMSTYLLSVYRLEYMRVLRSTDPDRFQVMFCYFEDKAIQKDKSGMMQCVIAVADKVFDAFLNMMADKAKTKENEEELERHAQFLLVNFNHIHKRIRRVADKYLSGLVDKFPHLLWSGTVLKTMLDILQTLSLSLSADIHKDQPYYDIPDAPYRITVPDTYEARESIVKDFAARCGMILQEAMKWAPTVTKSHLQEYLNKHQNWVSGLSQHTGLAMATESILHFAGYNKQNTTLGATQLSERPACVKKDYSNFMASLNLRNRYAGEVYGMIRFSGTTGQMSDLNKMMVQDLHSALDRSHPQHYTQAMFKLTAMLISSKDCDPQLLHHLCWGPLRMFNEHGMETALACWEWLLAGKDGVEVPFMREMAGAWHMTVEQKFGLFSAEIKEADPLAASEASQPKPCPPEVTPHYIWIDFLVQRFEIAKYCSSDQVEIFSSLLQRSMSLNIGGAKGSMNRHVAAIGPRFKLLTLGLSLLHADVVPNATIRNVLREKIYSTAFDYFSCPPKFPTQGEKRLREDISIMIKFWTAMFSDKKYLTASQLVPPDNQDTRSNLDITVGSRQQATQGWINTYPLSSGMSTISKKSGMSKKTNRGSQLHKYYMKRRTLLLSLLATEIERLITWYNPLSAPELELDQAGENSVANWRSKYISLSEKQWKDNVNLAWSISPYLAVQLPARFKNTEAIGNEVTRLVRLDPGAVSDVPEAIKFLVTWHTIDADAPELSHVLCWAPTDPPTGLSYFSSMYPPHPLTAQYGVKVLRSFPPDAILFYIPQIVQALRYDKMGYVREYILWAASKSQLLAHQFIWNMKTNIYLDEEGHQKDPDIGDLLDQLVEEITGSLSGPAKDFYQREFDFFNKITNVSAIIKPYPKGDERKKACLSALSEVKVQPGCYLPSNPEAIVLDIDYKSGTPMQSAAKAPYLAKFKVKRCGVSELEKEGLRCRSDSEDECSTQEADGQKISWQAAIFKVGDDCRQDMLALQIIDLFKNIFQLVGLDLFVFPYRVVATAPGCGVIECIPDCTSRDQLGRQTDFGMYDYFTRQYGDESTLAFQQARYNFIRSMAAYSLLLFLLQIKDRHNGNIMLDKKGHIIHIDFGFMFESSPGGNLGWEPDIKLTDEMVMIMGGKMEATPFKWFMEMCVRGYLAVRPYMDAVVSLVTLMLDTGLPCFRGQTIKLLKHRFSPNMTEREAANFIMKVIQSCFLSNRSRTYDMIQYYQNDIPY
The next data set addresses ATM (Q13315) (Homo sapiens, UniProt Q13315). Description: Chemoproteomic pull-down in K562 cell extract. Format: binding. An outline of the steps: as §1
The target of the next data set is TNIK (Q9UKE5) (Homo sapiens, UniProt Q9UKE5). Description: Chemoproteomic pull-down in K562 cell extract. Format: binding. The procedure, abridged:
as §1

The nature of data set [23]: Allometric scaling to human pharmacokinetics and dose.
For data set [24] the following is noted: rats; cited from earlier work.
The conditions of data set [25]: pH 6.5; cited from earlier work.
A short description of a further data set: in vivo. The conditions noted are these: male (mice, rats), female (monkeys, dogs), Swiss outbred (mice), Sprague Dawley (rats), beagle (dogs), mouse, rat, dog, cynomolgus monkey, iv.
For a further data set, the system named is P. cynomolgi. Description: Radical cure study in P. cynomolgi-infected rhesus macaques. The conditions noted are these: 20 mg/kg oral daily for 5 days, Cmax 5697 ng/ml.
Setting [26] is: Plasmodium falciparum, read-out: IC50, gametocyte viability (luciferase).

Chain of PI4KB (Q9UBF8) (Q9UBF8 whole entry): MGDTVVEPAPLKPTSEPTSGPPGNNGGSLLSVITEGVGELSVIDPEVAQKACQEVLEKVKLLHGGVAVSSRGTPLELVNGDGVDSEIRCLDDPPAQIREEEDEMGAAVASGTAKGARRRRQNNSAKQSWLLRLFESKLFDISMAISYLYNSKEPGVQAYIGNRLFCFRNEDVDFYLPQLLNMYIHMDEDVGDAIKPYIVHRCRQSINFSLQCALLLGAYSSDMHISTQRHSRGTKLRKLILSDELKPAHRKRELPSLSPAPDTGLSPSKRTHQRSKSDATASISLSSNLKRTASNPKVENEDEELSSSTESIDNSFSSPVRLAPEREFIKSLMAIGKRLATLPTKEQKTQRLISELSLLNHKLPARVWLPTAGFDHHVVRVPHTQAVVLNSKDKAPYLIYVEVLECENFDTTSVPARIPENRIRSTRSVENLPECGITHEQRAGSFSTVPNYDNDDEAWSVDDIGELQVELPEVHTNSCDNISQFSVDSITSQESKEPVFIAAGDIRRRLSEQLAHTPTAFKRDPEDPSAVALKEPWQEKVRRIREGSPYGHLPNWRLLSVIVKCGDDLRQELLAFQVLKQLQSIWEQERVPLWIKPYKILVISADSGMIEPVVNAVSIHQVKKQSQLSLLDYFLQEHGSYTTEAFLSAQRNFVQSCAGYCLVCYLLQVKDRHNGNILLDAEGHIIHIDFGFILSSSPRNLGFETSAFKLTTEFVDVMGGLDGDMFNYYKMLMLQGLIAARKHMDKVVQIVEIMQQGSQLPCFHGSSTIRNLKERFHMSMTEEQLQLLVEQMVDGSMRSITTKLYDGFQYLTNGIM
Chain of TNIK (Q9UKE5) (Q9UKE5 whole entry): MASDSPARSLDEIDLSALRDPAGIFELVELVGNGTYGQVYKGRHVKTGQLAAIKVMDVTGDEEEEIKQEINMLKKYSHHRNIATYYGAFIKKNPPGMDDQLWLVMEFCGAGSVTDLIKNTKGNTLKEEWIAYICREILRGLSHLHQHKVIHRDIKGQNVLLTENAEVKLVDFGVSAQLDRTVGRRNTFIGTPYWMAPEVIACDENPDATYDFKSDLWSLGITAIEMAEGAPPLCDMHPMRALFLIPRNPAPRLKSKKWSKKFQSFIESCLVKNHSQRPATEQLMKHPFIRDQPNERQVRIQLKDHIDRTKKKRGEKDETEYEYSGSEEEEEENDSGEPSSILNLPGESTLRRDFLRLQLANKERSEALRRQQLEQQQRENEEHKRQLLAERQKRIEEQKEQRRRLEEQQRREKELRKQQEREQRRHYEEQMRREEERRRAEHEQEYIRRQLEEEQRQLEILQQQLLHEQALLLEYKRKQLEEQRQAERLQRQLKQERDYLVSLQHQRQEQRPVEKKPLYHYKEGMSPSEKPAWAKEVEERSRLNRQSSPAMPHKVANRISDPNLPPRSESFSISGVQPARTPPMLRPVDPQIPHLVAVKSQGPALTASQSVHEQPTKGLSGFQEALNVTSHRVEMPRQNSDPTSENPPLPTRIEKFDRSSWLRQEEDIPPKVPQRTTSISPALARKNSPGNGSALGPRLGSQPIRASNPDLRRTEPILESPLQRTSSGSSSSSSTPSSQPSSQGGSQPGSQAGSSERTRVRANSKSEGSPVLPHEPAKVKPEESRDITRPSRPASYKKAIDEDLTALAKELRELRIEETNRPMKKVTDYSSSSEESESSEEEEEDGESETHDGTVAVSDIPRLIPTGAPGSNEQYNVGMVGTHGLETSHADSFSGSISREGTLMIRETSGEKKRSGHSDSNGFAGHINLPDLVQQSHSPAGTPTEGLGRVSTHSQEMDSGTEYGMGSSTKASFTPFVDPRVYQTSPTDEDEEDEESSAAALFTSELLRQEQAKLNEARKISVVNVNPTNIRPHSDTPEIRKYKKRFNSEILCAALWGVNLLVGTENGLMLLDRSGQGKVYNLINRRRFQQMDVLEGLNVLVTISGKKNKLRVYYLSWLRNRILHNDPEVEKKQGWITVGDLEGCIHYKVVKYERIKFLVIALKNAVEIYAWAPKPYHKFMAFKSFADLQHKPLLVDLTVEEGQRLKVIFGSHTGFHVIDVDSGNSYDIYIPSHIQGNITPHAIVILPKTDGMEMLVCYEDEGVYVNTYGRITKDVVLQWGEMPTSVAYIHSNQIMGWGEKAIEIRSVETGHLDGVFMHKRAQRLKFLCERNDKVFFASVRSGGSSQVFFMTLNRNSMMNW

As to `CCc1nc(N)nc(N)c1-c1ccc(Cl)cc1` [pyrimethamine, reference compound], the “IC50 fold higher at 24-hour compared to 72-hour time point” value in data set [1] (unsynchronized culture) is listed as 7.8 fold.

Turning to `C[C@H]1[C@@H](O)O[C@@H]2O[C@@]3(C)CC[C@H]4[C@H](C)CC[C@@H]1[C@@]24OO3` [dihydroartemisinin, reference compound], in data set [2], the IC50 was 12 nM.

As to `CS(=O)(=O)c1ccc(-c2cnc(N)c(-c3ccc(C(F)(F)F)nc3)c2)cc1` [MMV390048], in data set [3], the IC90 was 40 nM. Also, the lag phase with P. falciparum 3D7 strain is 24 h. The blood-stage specificity profile entry in data set [1] is “highest activity against the young schizont stage”. The same compound yielded an ED50 in the data set on P. berghei [4] (Plasmodium berghei, in Mus musculus, po, 72 h) of 0.57 mg/kg. The compound further returned an ED90 in the data set with P. berghei [4] (four oral administrations (4, 24, 48, 72 hours after infection), measured at 96 hours) of 1.1 mg/kg. The “in vivo parasite clearance rate” value in the data set with P. berghei [4] (single oral dose 100 mg/kg) was “intermediate”. In data set [5], the “ED90 at day 7” value was found to be 0.57 mg/kg. For the same compound, the “parasitemia at the end of 4 days” value in the data set on P. falciparum (dose of 1 mg/kg (highest predicted kill rate)) was less than 0.01%. Moreover, the “MIC to inhibit growth” value in the data set on P. falciparum (modeled blood concentration) came out at 0.071 µg/mL (≈ 0.18 µM). Besides, the IC50 in data set [2] worked out at 285 nM; in data set [6] (setting [26]) it was 214 nM; in [7] (setting [26]), 140 nM; in data set [8], 90 nM; in data set [9] it was 111 nM; in data set [17] (DD2) it was 16 nM. Further, the IC50 is 70 to 90 nM in data set [17] (DD2, read-out: IC50 of resistant clones); 22.7 nM in [18]; 62.8 nM in data set [19]; 57.7 nM in data set [20]. The “clearance rate (slope)” value was −6.09 in data set [6] (stage I to III, at IC50 concentration over 3 days); −15.49 in data set [7] (stage IV and V, at IC50 concentration over 3 days). Besides, in data set [7], the “late-stage gametocytes killed faster than early-stage” value is 2.5 times. In data set [7] (luciferase-expressing gametocytes), the “rate of onset of action” value was determined as 24 h. The inhibition at 1000 µM in [10] was less than 25%. For the same compound, in the data set on P. berghei [11], the “Prepatency (±SEM)” value is 6.8 days (±0.28). In addition, the “liver-stage IC99 (in vitro)” value in data set [12] was found to be 90 nM. Besides, the “in vivo IC99 (estimated)” value in data set [12] (in vitro IC99 corrected for AlbuMAX binding and plasma protein binding) is 353 ± 32 nM and 138 ± 13 ng/ml. In addition, the Cmax in [13] is 1980 ng/mL; in [14] (monkey, plasma, po, 20 mg/kg), 5700 ng/mL. The compound also gave a half-life in data set [13] of approximately 30 h. Moreover, the “time plasma concentration above liver-stage IC99” value in data set [14] (20 mg/kg oral daily for 5 days) came out at 15.8 days. Further, the “time plasma concentration above blood-stage MIC” value in data set [14] (rhesus macaque (Macaca mulatta), in vivo) is 20 days. The “serum albumin (AlbuMAX) binding” value in data set [15] is on record as 54%. The compound also gave a fraction unbound in data set [15] (plasma, protein binding, used for MIC correction) of 0.139. Also, the “localization of parasitophorous vacuole membrane protein UIS4” value in data set [16] is given as “mislocalization”. The Kd on PfPI4K [21] stood at 300 nM; on PfPI4K [22], 100 nM. Also, the “effect of excess free compound on capture of P. falciparum PI4K by the beads” value at PfPI4K [21] (excess compound (10 µM for MMV390048)) is “competitively inhibited”. Further, the binding result at PI4KB (Q9UBF8) and on PI4KA (P42356) was “did not observe any binding” in each case. The binding affinity entry on ATM (Q13315) and on TNIK (Q9UKE5) was “low binding affinity” throughout. For the same compound, in [23], the “predicted elimination half-life in humans” value is “about 90 hours”. Also, the “predicted plasma clearance in humans” value in data set [23] was 0.02 liter/hour per kg. Further, in data set [23], the “predicted volume of distribution in humans” value is 2.8 L/kg. Besides, the absorption entry in data set [24] is “well absorbed”. Also, the kinetic solubility result in data set [25] is “not optimal”. In the data set “in vivo”, this compound returned a Vd of 1.3 to 3 L/kg. Also, in the data set “in vivo”, the clearance was 0.6 to 6.5 mL/min/kg. In addition, the observed toxicity result in the data set on P. cynomolgi is given as “without any observed toxicity”.
